≈ marks a conversion by molar mass, not a printed value.
What was measured:
Type in all cases: functional
Staphylococcus aureus [1] = experiment: Antimicrobial activity against Staphylococcus aureus ATCC […] after 18-24 hrs by two-fold serial dilution method
Method in brief: (§1)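 Agar-medium twofold serial dilution against Gram-positive and Gram-negative strains; MIC taken as the lowest compound concentration giving complete inhibition of bacterial growth after incubation at 35 °C for 18-24 h.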

Staphylococcus aureus [2] = experiment: Antimicrobial activity against extended spectrum beta-lactamases-producing methicillin-resistant Staphylococcus aureus 10-11 after 18-24 hrs by two-fold serial dilution method
Method in brief: (§2)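 Agar twofold serial dilution MIC against clinical isolates. MIC was taken as the lowest concentration giving complete inhibition of bacterial growth after incubation at 35 °C for 18-24 h.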

Staphylococcus aureus [3] = experiment: Antimicrobial activity against extended spectrum beta-lactamases-producing methicillin-resistant Staphylococcus aureus 10-15 after 18-24 hrs by two-fold serial dilution method; method in brief: as §2
Staphylococcus aureus [4] = experiment: Antimicrobial activity against extended spectrum beta-lactamases-producing methicillin-sensitive Staphylococcus aureus 10-13 after 18-24 hrs by two-fold serial dilution method; method in brief: as §1
Staphylococcus aureus [5] = experiment: Antimicrobial activity against extended spectrum beta-lactamases-producing methicillin-sensitive Staphylococcus aureus 10-14 after 18-24 hrs by two-fold serial dilution method; method in brief: as §1
[6] = test system: Staphylococcus epidermidis; experiment: Antimicrobial activity against extended spectrum beta-lactamases-producing methicillin-resistant Staphylococcus epidermidis 10-10 after 18-24 hrs by two-fold serial dilution method; method in brief: as §2
[7] = test system: Staphylococcus epidermidis; experiment: Antimicrobial activity against extended spectrum beta-lactamases-producing methicillin-resistant Staphylococcus epidermidis 10-13 after 18-24 hrs by two-fold serial dilution method; method in brief: as §2
[8] = test system: Staphylococcus epidermidis; experiment: Antimicrobial activity against extended spectrum beta-lactamases-producing methicillin-sensitive Staphylococcus epidermidis 10-11 after 18-24 hrs by two-fold serial dilution method; method in brief: as §1
[9] = test system: Staphylococcus epidermidis; experiment: Antimicrobial activity against extended spectrum beta-lactamases-producing methicillin-sensitive Staphylococcus epidermidis 10-13 after 18-24 hrs by two-fold serial dilution method; method in brief: as §1
[10] = test system: Staphylococcus epidermidis; experiment: Antimicrobial activity against extended spectrum beta-lactamases-producing methicillin-sensitive Staphylococcus epidermidis 10-15 after 18-24 hrs by two-fold serial dilution method; method in brief: as §1
Enterococcus faecalis [11] = experiment: Antimicrobial activity against Enterococcus faecalis 10-5 after 18-24 hrs by two-fold serial dilution method; method in brief: as §1
Enterococcus faecalis [12] = experiment: Antimicrobial activity against Enterococcus faecalis 10-6 after 18-24 hrs by two-fold serial dilution method; method in brief: as §1
Enterococcus faecalis [13] = experiment: Antimicrobial activity against Enterococcus faecalis 10-7 after 18-24 hrs by two-fold serial dilution method; method in brief: as §1
Enterococcus faecium [14] = experiment: Antimicrobial activity against Enterococcus faecium 10-5 after 18-24 hrs by two-fold serial dilution method; method in brief: as §1
Enterococcus faecium [15] = experiment: Antimicrobial activity against Enterococcus faecium 10-9 after 18-24 hrs by two-fold serial dilution method; method in brief: as §1
Streptococcus pneumoniae [16] = experiment: Antimicrobial activity against extended spectrum beta-lactamases-producing Streptococcus pneumoniae 10-1 after 18-24 hrs by two-fold serial dilution method; method in brief: as §1
Streptococcus pneumoniae [17] = experiment: Antimicrobial activity against extended spectrum beta-lactamases-producing Streptococcus pneumoniae 10-4 after 18-24 hrs by two-fold serial dilution method; method in brief: as §1
Escherichia coli [18] = experiment: Antimicrobial activity against Escherichia coli ATCC 25922 after 18-24 hrs by two-fold serial dilution method; method in brief: as §1
Escherichia coli [19] = experiment: Antimicrobial activity against Escherichia coli 10-1 after 18-24 hrs by two-fold serial dilution method; method in brief: as §1
Escherichia coli [20] = experiment: Antimicrobial activity against Escherichia coli 10-2 after 18-24 hrs by two-fold serial dilution method; method in brief: as §1
Escherichia coli [21] = experiment: Antimicrobial activity against extended spectrum beta-lactamases-producing Escherichia coli 10-2 after 18-24 hrs by two-fold serial dilution method; method in brief: as §1
Escherichia coli [22] = experiment: Antimicrobial activity against Escherichia coli 10-3 after 18-24 hrs by two-fold serial dilution method; method in brief: as §1
Escherichia coli [23] = experiment: Antimicrobial activity against extended spectrum beta-lactamases-producing Escherichia coli 10-3 after 18-24 hrs by two-fold serial dilution method; method in brief: as §1
Escherichia coli [24] = experiment: Antimicrobial activity against extended spectrum beta-lactamases-producing Escherichia coli 10-4 after 18-24 hrs by two-fold serial dilution method; method in brief: as §1
Klebsiella pneumoniae [25] = experiment: Antimicrobial activity against extended spectrum beta-lactamases-producing Klebsiella pneumoniae 10-1 after 18-24 hrs by two-fold serial dilution method; method in brief: as §1
Klebsiella pneumoniae [26] = experiment: Antimicrobial activity against Klebsiella pneumoniae 10-2 after 18-24 hrs by two-fold serial dilution method; method in brief: as §1
Klebsiella pneumoniae [27] = experiment: Antimicrobial activity against extended spectrum beta-lactamases-producing Klebsiella pneumoniae 10-2 after 18-24 hrs by two-fold serial dilution method; method in brief: as §1
Klebsiella pneumoniae [28] = experiment: Antimicrobial activity against Klebsiella pneumoniae 10-3 after 18-24 hrs by two-fold serial dilution method; method in brief: as §1
Klebsiella pneumoniae [29] = experiment: Antimicrobial activity against extended spectrum beta-lactamases-producing Klebsiella pneumoniae 10-3 after 18-24 hrs by two-fold serial dilution method; method in brief: as §1
Klebsiella pneumoniae [30] = experiment: Antimicrobial activity against Klebsiella pneumoniae 10-4 after 18-24 hrs by two-fold serial dilution method; method in brief: as §1
Pseudomonas aeruginosa [31] = experiment: Antimicrobial activity against Pseudomonas aeruginosa 10-12 after 18-24 hrs by two-fold serial dilution method; method in brief: as §1
Pseudomonas aeruginosa [32] = experiment: Antimicrobial activity against extended spectrum beta-lactamases-producing Pseudomonas aeruginosa 10-5 after 18-24 hrs by two-fold serial dilution method; method in brief: as §1
Pseudomonas aeruginosa [33] = experiment: Antimicrobial activity against extended spectrum beta-lactamases-producing Pseudomonas aeruginosa 10-9 after 18-24 hrs by two-fold serial dilution method; method in brief: as §1
Pseudomonas aeruginosa [34] = experiment: Antimicrobial activity against extended spectrum beta-lactamases-producing Pseudomonas aeruginosa 10-15 after 18-24 hrs by two-fold serial dilution method; method in brief: as §1
Pseudomonas aeruginosa [35] = experiment: Antimicrobial activity against extended spectrum beta-lactamases-producing Pseudomonas aeruginosa 10-18 after 18-24 hrs by two-fold serial dilution method; method in brief: as §1
Pseudomonas aeruginosa [36] = experiment: Antimicrobial activity against extended spectrum beta-lactamases-producing Pseudomonas aeruginosa 10-20 after 18-24 hrs by two-fold serial dilution method; method in brief: as §1
Staphylococcus aureus [37] = experiment: Antimicrobial activity against methicillin-resistant Staphylococcus aureus clinical isolate after 18-24 hrs by two-fold serial dilution method; method in brief: as §2
[38] = test system: Staphylococcus epidermidis; experiment: Antimicrobial activity against methicillin-resistant Staphylococcus epidermidis clinical isolate after 18-24 hrs by two-fold serial dilution method

Row | Compound | MIC (Staphylococcus aureus [1]) [µg/mL] | MIC (Staphylococcus aureus [2]) [µg/mL] | MIC (Staphylococcus aureus [3]) [µg/mL] | MIC (Staphylococcus aureus [4]) [µg/mL] | MIC (Staphylococcus aureus [5]) [µg/mL] | MIC [6] [µg/mL] | MIC [7] [µg/mL] | MIC [8] [µg/mL] | MIC [9] [µg/mL] | MIC [10] [µg/mL] | MIC (Enterococcus faecalis [11]) [µg/mL] | MIC (Enterococcus faecalis [12]) [µg/mL] | MIC (Enterococcus faecalis [13]) [µg/mL] | MIC (Enterococcus faecium [14]) [µg/mL] | MIC (Enterococcus faecium [15]) [µg/mL] | MIC (Streptococcus pneumoniae [16]) [µg/mL] | MIC (Streptococcus pneumoniae [17]) [µg/mL] | MIC (Escherichia coli [18]) [µg/mL] | MIC (Escherichia coli [19]) [µg/mL] | MIC (Escherichia coli [20]) [µg/mL] | further results
1 | COc1cccc(CO/N=C2\CN(c3nc4c(cc3F)c(=O)c(C(=O)O)cn4C3CC3)CC2CN)c1OC.CS(=O)(=O)O (racemic) | 0.015 | 1 | 4 | 0.03 | 0.06 | 0.5 | 0.25 | 0.25 | 0.06 | 4 | 0.25 | 4 | 1 | 4 | 4 | 0.125 | 0.06 | 0.125 | > 128 | 16 | MIC (Escherichia coli [21]): > 128 µg/mL; MIC (Escherichia coli [22]): 16 µg/mL; MIC (Escherichia coli [23]): 32 µg/mL; MIC (Escherichia coli [24]): 2 µg/mL; MIC (Klebsiella pneumoniae [25]): > 128 µg/mL; MIC (Klebsiella pneumoniae [26]): 128 µg/mL; MIC (Klebsiella pneumoniae [27]): > 128 µg/mL; MIC (Klebsiella pneumoniae [28]): 2 µg/mL; MIC (Klebsiella pneumoniae [29]): > 128 µg/mL; MIC (Klebsiella pneumoniae [30]): > 128 µg/mL; MIC (Pseudomonas aeruginosa [31]): 8 µg/mL; MIC (Pseudomonas aeruginosa [32]): 4 µg/mL; MIC (Pseudomonas aeruginosa [33]): 4 µg/mL; MIC (Pseudomonas aeruginosa [34]): 8 µg/mL; MIC (Pseudomonas aeruginosa [35]): 4 µg/mL; MIC (Pseudomonas aeruginosa [36]): 8 µg/mL; MIC50 (Staphylococcus aureus [37]): 1 µg/mL; MIC90 (Staphylococcus aureus [37]): 4 µg/mL
2 | COc1cc(CO/N=C2\CN(c3nc4c(cc3F)c(=O)c(C(=O)O)cn4C3CC3)CC2CN)ccc1OC(F)F.CS(=O)(=O)O (racemic) | 0.008 | 2 | 0.5 | 0.06 | 0.03 | 2 | 4 | 0.25 | 8 | 4 | 2 | 8 | 4 | 8 | 16 | 0.25 | 2 | 0.06 | > 128 | 16 | MIC (Escherichia coli [21]): > 128 µg/mL; MIC (Escherichia coli [22]): 16 µg/mL; MIC (Escherichia coli [23]): > 128 µg/mL; MIC (Escherichia coli [24]): 8 µg/mL; MIC (Klebsiella pneumoniae [25]): > 128 µg/mL; MIC (Klebsiella pneumoniae [26]): > 128 µg/mL; MIC (Klebsiella pneumoniae [27]): > 128 µg/mL; MIC (Klebsiella pneumoniae [28]): 8 µg/mL; MIC (Klebsiella pneumoniae [29]): > 128 µg/mL; MIC (Klebsiella pneumoniae [30]): > 128 µg/mL; MIC (Pseudomonas aeruginosa [31]): 8 µg/mL; MIC (Pseudomonas aeruginosa [32]): 8 µg/mL; MIC (Pseudomonas aeruginosa [33]): 8 µg/mL; MIC (Pseudomonas aeruginosa [34]): 32 µg/mL; MIC (Pseudomonas aeruginosa [35]): 16 µg/mL; MIC (Pseudomonas aeruginosa [36]): 8 µg/mL
3 | CO/N=C1\CN(c2nc3c(cc2F)c(=O)c(C(=O)O)cn3C2CC2)CC1CN (centres undefined) [GEMIFLOXACIN] | 0.06 (≈ 0.154 µM) | 4 (≈ 10.3 µM) | 1 (≈ 2.57 µM) | 0.25 (≈ 0.642 µM) | 0.06 (≈ 0.154 µM) | 2 (≈ 5.14 µM) | 0.5 (≈ 1.28 µM) | 16 (≈ 41.1 µM) | 1 (≈ 2.57 µM) | 16 (≈ 41.1 µM) | 1 (≈ 2.57 µM) | 8 (≈ 20.5 µM) | 2 (≈ 5.14 µM) | 8 (≈ 20.5 µM) | 8 (≈ 20.5 µM) | 2 (≈ 5.14 µM) | 2 (≈ 5.14 µM) | 0.03 (≈ 0.077 µM) | 8 (≈ 20.5 µM) | 0.5 (≈ 1.28 µM) | MIC (Escherichia coli [21]): 16 µg/mL (≈ 41.1 µM); MIC (Escherichia coli [22]): 0.5 µg/mL (≈ 1.28 µM); MIC (Escherichia coli [23]): 2 µg/mL (≈ 5.14 µM); MIC (Escherichia coli [24]): 8 µg/mL (≈ 20.5 µM); MIC (Klebsiella pneumoniae [25]): 16 µg/mL (≈ 41.1 µM); MIC (Klebsiella pneumoniae [26]): 0.5 µg/mL (≈ 1.28 µM); MIC (Klebsiella pneumoniae [27]): 16 µg/mL (≈ 41.1 µM); MIC (Klebsiella pneumoniae [28]): 8 µg/mL (≈ 20.5 µM); MIC (Klebsiella pneumoniae [29]): 16 µg/mL (≈ 41.1 µM); MIC (Klebsiella pneumoniae [30]): 32 µg/mL (≈ 82.2 µM); MIC (Pseudomonas aeruginosa [31]): 0.03 µg/mL (≈ 0.077 µM); MIC (Pseudomonas aeruginosa [32]): 0.5 µg/mL (≈ 1.28 µM); MIC (Pseudomonas aeruginosa [33]): 0.5 µg/mL (≈ 1.28 µM); MIC (Pseudomonas aeruginosa [34]): 1 µg/mL (≈ 2.57 µM); MIC (Pseudomonas aeruginosa [35]): 2 µg/mL (≈ 5.14 µM); MIC (Pseudomonas aeruginosa [36]): 0.5 µg/mL (≈ 1.28 µM); MIC50 (Staphylococcus aureus [37]): 2 µg/mL (≈ 5.14 µM); MIC90 (Staphylococcus aureus [37]): 8 µg/mL (≈ 20.5 µM); MIC50 [38]: 0.25 µg/mL (≈ 0.642 µM); MIC90 [38]: 8 µg/mL (≈ 20.5 µM)

Reference: ChEMBL document CHEMBL2062435, “Synthesis and in vitro antibacterial activity of gemifloxacin derivatives containing a substituted benzyloxime moiety” (2012)
